According to ChEMBL document CHEMBL2157880, “Synthesis, antimycobacterial and antibacterial activity of ciprofloxacin derivatives containing a N-substituted benzyl moiety” (2012):
Values after ≈ are worked out from the molar mass of the structure shown.

System: Pseudomonas aeruginosa
Experiment: Antibacterial activity against Pseudomonas aeruginosa 10-18 after 18 to 24 hrs by NCCLS method
Type: functional
Outline: (§1)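 Standard NCCLS (M100-S11) MIC testing against Gram-positive and Gram-negative strains. Plates were incubated at 35 °C for 18–24 h. The MIC was read as the lowest concentration giving complete inhibition of visible bacterial growth.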

Compound	MIC [µg/mL]
COc1cccc(CN2CCN(c3cc4c(cc3F)c(=O)c(C(=O)O)cn4C3CC3)CC2)c1OC	64 (≈ 133 µM)

System: Enterococcus faecium
Experiment: Antibacterial activity against Enterococcus faecium 10-9 after 18 to 24 hrs by NCCLS method
Type: functional
Outline: as §1

Compound	MIC [µg/mL]
COc1cccc(CN2CCN(c3cc4c(cc3F)c(=O)c(C(=O)O)cn4C3CC3)CC2)c1OC	32 (≈ 66.5 µM)

System: Escherichia coli
Experiment: Antibacterial activity against Escherichia coli ATCC 25922 after 18 to 24 hrs by NCCLS method
Type: functional
Outline: as §1

Compound	MIC [µg/mL]
COc1cccc(CN2CCN(c3cc4c(cc3F)c(=O)c(C(=O)O)cn4C3CC3)CC2)c1OC	0.5 (≈ 1.04 µM)

System: Staphylococcus aureus
Experiment: Antibacterial activity against methicillin-resistant Staphylococcus aureus 10-15 after 18 to 24 hrs by NCCLS method
Type: functional
Outline: (§2)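 Incubated at 35 °C for 18–24 h under NCCLS (M100-S11) standards. MIC was read as the lowest concentration giving complete inhibition of visible bacterial growth.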

Compound	MIC [µg/mL]
COc1cccc(CN2CCN(c3cc4c(cc3F)c(=O)c(C(=O)O)cn4C3CC3)CC2)c1OC	16 (≈ 33.2 µM)

System: Escherichia coli
Experiment: Antibacterial activity against extended spectrum beta-lactamases producing Escherichia coli 10-2 after 18 to 24 hrs by NCCLS method
Type: functional
Outline: as §1

Compound	MIC [µg/mL]
COc1cccc(CN2CCN(c3cc4c(cc3F)c(=O)c(C(=O)O)cn4C3CC3)CC2)c1OC	> 128

System: Streptococcus pneumoniae
Experiment: Antibacterial activity against Streptococcus pneumoniae 10-1 after 18 to 24 hrs by NCCLS method
Type: functional
Outline: as §1

Compound	MIC [µg/mL]
COc1cccc(CN2CCN(c3cc4c(cc3F)c(=O)c(C(=O)O)cn4C3CC3)CC2)c1OC	2 (≈ 4.15 µM)

System: Staphylococcus epidermidis
Experiment: Antibacterial activity against methicillin-sensitive Staphylococcus epidermidis 10-11 after 18 to 24 hrs by NCCLS method
Type: functional
Outline: as §1

Compound	MIC [µg/mL]
COc1cccc(CN2CCN(c3cc4c(cc3F)c(=O)c(C(=O)O)cn4C3CC3)CC2)c1OC	0.25 (≈ 0.519 µM)

System: Klebsiella pneumoniae
Experiment: Antibacterial activity against Klebsiella pneumoniae 10-4 after 18 to 24 hrs by NCCLS method
Type: functional
Outline: as §1

Compound	MIC [µg/mL]
COc1cccc(CN2CCN(c3cc4c(cc3F)c(=O)c(C(=O)O)cn4C3CC3)CC2)c1OC	> 128

System: Staphylococcus epidermidis
Experiment: Antibacterial activity against methicillin-resistant Staphylococcus epidermidis 10-13 after 18 to 24 hrs by NCCLS method
Type: functional
Outline: as §2

Compound	MIC [µg/mL]
COc1cccc(CN2CCN(c3cc4c(cc3F)c(=O)c(C(=O)O)cn4C3CC3)CC2)c1OC	32 (≈ 66.5 µM)

System: Pseudomonas aeruginosa
Experiment: Antibacterial activity against Pseudomonas aeruginosa 10-12 after 18 to 24 hrs by NCCLS method
Type: functional
Outline: as §1

Compound	MIC [µg/mL]
COc1cccc(CN2CCN(c3cc4c(cc3F)c(=O)c(C(=O)O)cn4C3CC3)CC2)c1OC	32 (≈ 66.5 µM)

System: Enterococcus faecalis
Experiment: Antibacterial activity against Enterococcus faecalis 10-7 after 18 to 24 hrs by NCCLS method
Type: functional
Outline: as §1

Compound	MIC [µg/mL]
COc1cccc(CN2CCN(c3cc4c(cc3F)c(=O)c(C(=O)O)cn4C3CC3)CC2)c1OC	32 (≈ 66.5 µM)

System: Klebsiella pneumoniae
Experiment: Antibacterial activity against Klebsiella pneumoniae 10-3 after 18 to 24 hrs by NCCLS method
Type: functional
Outline: as §1

Compound	MIC [µg/mL]
COc1cccc(CN2CCN(c3cc4c(cc3F)c(=O)c(C(=O)O)cn4C3CC3)CC2)c1OC	16 (≈ 33.2 µM)

System: Streptococcus pneumoniae
Experiment: Antibacterial activity against Streptococcus pneumoniae 10-6 after 18 to 24 hrs by NCCLS method
Type: functional
Outline: as §1

Compound	MIC [µg/mL]
COc1cccc(CN2CCN(c3cc4c(cc3F)c(=O)c(C(=O)O)cn4C3CC3)CC2)c1OC	32 (≈ 66.5 µM)

System: Escherichia coli
Experiment: Antibacterial activity against Escherichia coli 10-1 after 18 to 24 hrs by NCCLS method
Type: functional
Outline: as §1

Compound	MIC [µg/mL]
COc1cccc(CN2CCN(c3cc4c(cc3F)c(=O)c(C(=O)O)cn4C3CC3)CC2)c1OC	> 128

System: Pseudomonas aeruginosa
Experiment: Antibacterial activity against Pseudomonas aeruginosa 10-5 after 18 to 24 hrs by NCCLS method
Type: functional
Outline: as §1

Compound	MIC [µg/mL]
COc1cccc(CN2CCN(c3cc4c(cc3F)c(=O)c(C(=O)O)cn4C3CC3)CC2)c1OC	32 (≈ 66.5 µM)

System: Klebsiella pneumoniae
Experiment: Antibacterial activity against Klebsiella pneumoniae 10-2 after 18 to 24 hrs by NCCLS method
Type: functional
Outline: as §1

Compound	MIC [µg/mL]
COc1cccc(CN2CCN(c3cc4c(cc3F)c(=O)c(C(=O)O)cn4C3CC3)CC2)c1OC	> 128

System: Escherichia coli
Experiment: Antibacterial activity against Escherichia coli 10-3 after 18 to 24 hrs by NCCLS method
Type: functional
Outline: as §1

Compound	MIC [µg/mL]
COc1cccc(CN2CCN(c3cc4c(cc3F)c(=O)c(C(=O)O)cn4C3CC3)CC2)c1OC	> 128

System: Pseudomonas aeruginosa
Experiment: Antibacterial activity against Pseudomonas aeruginosa 10-15 after 18 to 24 hrs by NCCLS method
Type: functional
Outline: as §1

Compound	MIC [µg/mL]
COc1cccc(CN2CCN(c3cc4c(cc3F)c(=O)c(C(=O)O)cn4C3CC3)CC2)c1OC	32 (≈ 66.5 µM)

System: Enterococcus faecalis
Experiment: Antibacterial activity against Enterococcus faecalis 10-6 after 18 to 24 hrs by NCCLS method
Type: functional
Outline: as §1

Compound	MIC [µg/mL]
COc1cccc(CN2CCN(c3cc4c(cc3F)c(=O)c(C(=O)O)cn4C3CC3)CC2)c1OC	> 128

System: Pseudomonas aeruginosa
Experiment: Antibacterial activity against Pseudomonas aeruginosa 10-20 after 18 to 24 hrs by NCCLS method
Type: functional
Outline: as §1

Compound	MIC [µg/mL]
COc1cccc(CN2CCN(c3cc4c(cc3F)c(=O)c(C(=O)O)cn4C3CC3)CC2)c1OC	128 (≈ 266 µM)

System: Staphylococcus aureus
Experiment: Antibacterial activity against Staphylococcus aureus ATCC 2592 after 18 to 24 hrs by NCCLS method
Type: functional
Outline: as §1

Compound	MIC [µg/mL]
COc1cccc(CN2CCN(c3cc4c(cc3F)c(=O)c(C(=O)O)cn4C3CC3)CC2)c1OC	0.06 (≈ 0.125 µM)

System: Staphylococcus aureus
Experiment: Antibacterial activity against methicillin-sensitive Staphylococcus aureus 10-11 after 18 to 24 hrs by NCCLS method
Type: functional
Outline: as §1

Compound	MIC [µg/mL]
COc1cccc(CN2CCN(c3cc4c(cc3F)c(=O)c(C(=O)O)cn4C3CC3)CC2)c1OC	0.03 (≈ 0.0623 µM)

System: Klebsiella pneumoniae
Experiment: Antibacterial activity against extended spectrum beta-lactamases producing Klebsiella pneumoniae 10-3 after 18 to 24 hrs by NCCLS method
Type: functional
Outline: as §1

Compound	MIC [µg/mL]
COc1cccc(CN2CCN(c3cc4c(cc3F)c(=O)c(C(=O)O)cn4C3CC3)CC2)c1OC	> 128

System: Enterococcus faecalis
Experiment: Antibacterial activity against Enterococcus faecalis 10-5 after 18 to 24 hrs by NCCLS method
Type: functional
Outline: as §1

Compound	MIC [µg/mL]
COc1cccc(CN2CCN(c3cc4c(cc3F)c(=O)c(C(=O)O)cn4C3CC3)CC2)c1OC	8 (≈ 16.6 µM)

System: Staphylococcus aureus
Experiment: Antibacterial activity against methicillin-resistant Staphylococcus aureus 10-11 after 18 to 24 hrs by NCCLS method
Type: functional
Outline: as §2

Compound	MIC [µg/mL]
COc1cccc(CN2CCN(c3cc4c(cc3F)c(=O)c(C(=O)O)cn4C3CC3)CC2)c1OC	16 (≈ 33.2 µM)

System: Mycobacterium tuberculosis
Experiment: Antimycobacterial activity against Mycobacterium tuberculosis H37Rv ATCC 27294 by microplate alamar blue assay
Type: functional
Outline: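 Microplate Alamar Blue fluorescence assay on strain H37Rv ATCC 27294. MIC was the lowest concentration cutting fluorescence by ≥90% against the mean of replicate bacterium-only controls.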

Compound	MIC [µg/mL]
COc1cccc(CN2CCN(c3cc4c(cc3F)c(=O)c(C(=O)O)cn4C3CC3)CC2)c1OC	2 (≈ 4.15 µM)

System: Staphylococcus epidermidis
Experiment: Antibacterial activity against methicillin-resistant Staphylococcus epidermidis 10-10 after 18 to 24 hrs by NCCLS method
Type: functional
Outline: as §2

Compound	MIC [µg/mL]
COc1cccc(CN2CCN(c3cc4c(cc3F)c(=O)c(C(=O)O)cn4C3CC3)CC2)c1OC	8 (≈ 16.6 µM)

System: Staphylococcus aureus
Experiment: Antibacterial activity against methicillin-sensitive Staphylococcus aureus 10-14 after 18 to 24 hrs by NCCLS method
Type: functional
Outline: as §1

Compound	MIC [µg/mL]
COc1cccc(CN2CCN(c3cc4c(cc3F)c(=O)c(C(=O)O)cn4C3CC3)CC2)c1OC	0.125 (≈ 0.26 µM)

System: Staphylococcus aureus
Experiment: Antibacterial activity against methicillin-resistant Staphylococcus aureus 10-13 after 18 to 24 hrs by NCCLS method
Type: functional
Outline: as §2

Compound	MIC [µg/mL]
COc1cccc(CN2CCN(c3cc4c(cc3F)c(=O)c(C(=O)O)cn4C3CC3)CC2)c1OC	32 (≈ 66.5 µM)

System: Klebsiella pneumoniae
Experiment: Antibacterial activity against extended spectrum beta-lactamases producing Klebsiella pneumoniae 10-2 after 18 to 24 hrs by NCCLS method
Type: functional
Outline: as §1

Compound	MIC [µg/mL]
COc1cccc(CN2CCN(c3cc4c(cc3F)c(=O)c(C(=O)O)cn4C3CC3)CC2)c1OC	> 128

System: Pseudomonas aeruginosa
Experiment: Antibacterial activity against Pseudomonas aeruginosa 10-9 after 18 to 24 hrs by NCCLS method
Type: functional
Outline: as §1

Compound	MIC [µg/mL]
COc1cccc(CN2CCN(c3cc4c(cc3F)c(=O)c(C(=O)O)cn4C3CC3)CC2)c1OC	64 (≈ 133 µM)

System: Escherichia coli
Experiment: Antibacterial activity against extended spectrum beta-lactamases producing Escherichia coli 10-4 after 18 to 24 hrs by NCCLS method
Type: functional
Outline: as §1

Compound	MIC [µg/mL]
COc1cccc(CN2CCN(c3cc4c(cc3F)c(=O)c(C(=O)O)cn4C3CC3)CC2)c1OC	128 (≈ 266 µM)

System: Escherichia coli
Experiment: Antibacterial activity against extended spectrum beta-lactamases producing Escherichia coli 10-3 after 18 to 24 hrs by NCCLS method
Type: functional
Outline: as §1

Compound	MIC [µg/mL]
COc1cccc(CN2CCN(c3cc4c(cc3F)c(=O)c(C(=O)O)cn4C3CC3)CC2)c1OC	> 128

System: Escherichia coli
Experiment: Antibacterial activity against Escherichia coli 10-2 after 18 to 24 hrs by NCCLS method
Type: functional
Outline: as §1

Compound	MIC [µg/mL]
COc1cccc(CN2CCN(c3cc4c(cc3F)c(=O)c(C(=O)O)cn4C3CC3)CC2)c1OC	32 (≈ 66.5 µM)

System: Staphylococcus epidermidis
Experiment: Antibacterial activity against methicillin-sensitive Staphylococcus epidermidis 10-15 after 18 to 24 hrs by NCCLS method
Type: functional
Outline: as §2

Compound	MIC [µg/mL]
COc1cccc(CN2CCN(c3cc4c(cc3F)c(=O)c(C(=O)O)cn4C3CC3)CC2)c1OC	8 (≈ 16.6 µM)

System: Enterococcus faecium
Experiment: Antibacterial activity against Enterococcus faecium 10-6 after 18 to 24 hrs by NCCLS method
Type: functional
Outline: as §1

Compound	MIC [µg/mL]
COc1cccc(CN2CCN(c3cc4c(cc3F)c(=O)c(C(=O)O)cn4C3CC3)CC2)c1OC	4 (≈ 8.31 µM)

System: Staphylococcus aureus
Experiment: Antibacterial activity against methicillin-sensitive Staphylococcus aureus 10-13 after 18 to 24 hrs by NCCLS method
Type: functional
Outline: as §1

Compound	MIC [µg/mL]
COc1cccc(CN2CCN(c3cc4c(cc3F)c(=O)c(C(=O)O)cn4C3CC3)CC2)c1OC	0.03 (≈ 0.0623 µM)

System: Klebsiella pneumoniae
Experiment: Antibacterial activity against extended spectrum beta-lactamases producing Klebsiella pneumoniae 10-1 after 18 to 24 hrs by NCCLS method
Type: functional
Outline: as §1

Compound	MIC [µg/mL]
COc1cccc(CN2CCN(c3cc4c(cc3F)c(=O)c(C(=O)O)cn4C3CC3)CC2)c1OC	> 128
